Data reported in article PMC9468506 (Current Research in Food Science, 2022).
In brackets after ≈: the same amount, converted by molar mass. Read-outs that look alike come from different tables or passages of the source.

What was measured:
anti-PBZ mAb = assay: TRFMs-LFIA competitive lateral flow immunoassay with anti-PBZ mAb immunoprobe; assay type: binding, mouse; details: for IC50: TRFMs-LFIA, coating antigen PBZ-2-BSA, optimal conditions; for CR: cross reactivity = IC50 (PBZ)/IC50 (structural analogue) x 100
Summary of the method: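 Anti-analyte mAb coupled by EDC/NHS to carboxylated time-resolved fluorescent microspheres, activated in MES pH 6.0. Nitrocellulose strip has a T line of coating antigen (2 mg/mL) and a C line of goat anti-mouse IgG (0.16 mg/mL). Probe (7.5 μg/mL stock) and 100 μL standard are premixed 3 min, then the strip is dipped 3 min. The T/C fluorescence ratio gives B/B0 against log concentration. IC50 is taken at 50% B/B0, and CR = IC50 (analyte)/IC50 (analogue) × 100.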

[1] = tested on: anti-PBZ antibody (mAb or pAb); details: icELISA, cited from earlier work
anti-PBZ pAb = details: TRFIA, water and soil, ref Liu et al. (2016); cited from earlier work

Compound	IC50 (anti-PBZ mAb) [µg/mL]	CR (anti-PBZ mAb) [%]	IC50 ([1]; mAb, soil, ref Jin (2019)) [µg/mL]	IC50 ([1]; mAb, wheat, ref Cao et al. (2014)) [µg/mL]	IC50 ([1]; pAb, fruits, ref Ouyang et al. (2020)) [µg/mL]	IC50 ([1]; pAb, water and soil, ref Wang (2016)) [µg/mL]	IC50 (anti-PBZ pAb) [µg/mL]
CCCCC(O)(Cn1cncn1)c1ccc(Cl)cc1Cl (stereo not drawn) [Hexaconazole]	>10	<0.1	–	–	–	–	–
CC(C)(C)[C@@H](O)[C@@H](Cc1ccc(Cl)cc1)n1cncn1 [Paclobutrazol]	–	100	0.0116 (≈ 0.0395 µM)	0.0087 (≈ 0.0296 µM)	0.01326 (≈ 0.0451 µM)	0.02135 (≈ 0.0727 µM)	0.00109 (≈ 0.00371 µM)
CC(C)(C)C(O)(CCc1ccc(Cl)cc1)Cn1cncn1 (stereo not drawn) [Tebuconazole]	>10	<0.1	–	–	–	–	–
CC(C)(C)C(=O)C(Oc1ccc(Cl)cc1)n1cncn1 (stereo not drawn) [Triadimefon]	0.44371 (≈ 1.51 µM)	2.10	–	–	–	–	–
CC(C)(C)C(O)C(Oc1ccc(Cl)cc1)n1cncn1 (stereo not drawn) [Triadimenol]	0.92421 (≈ 3.12 µM)	1.01	–	–	–	–	–
CC(C)(C)C(O)/C(=C\c1ccc(Cl)cc1)n1cncn1 (stereo not drawn) [Uniconazole]	3.81516 (≈ 13.1 µM)	0.25	–	–	–	–	–
Diniconazole	>10	<0.1	–	–	–	–	–
